Shown are actives, neighbours in structure and some others; about 1.9% of the full set was active somewhere.
ABHD5-PLIN5 inh: inhibitors of human ABHD5-perilipin-5 interaction; Split G. princeps luciferase complementation, luminescence, 4 h; inhibition, % at 4 µM; actives 0.78% (n = 360,000); AID 602281;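 active = inhibition above the mean inhibition across every tested compound plus 3 SD, cut at about 22% in these data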;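 also: 0% = DMSO only wells and the 100% control is not disclosed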
HIF activator: HIF pathway transcriptional activation | U2OS HRE-luciferase reporter, luminescence; normalized: DMSO 0%, desferrioxamine 100% | activation, % at 7.5 µM (by protocol) | actives 0.32% (n = 300,000) | AID 1910;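 active = mean activation of at least 10% of the iron chelator positive control signal, with at least half of replicates also reaching 10%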
TAG inh: reduces triacylglycerol accumulation in H9c2 cells; Nile Red lipid (TAG) fluorescence; cells loaded with 200 µM oleic acid; inhibition, % at 12.5 µM; actives 0.66% (n = 230,000);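 active = pattern-corrected inhibition of lipid staining of at least 50% with the nuclear-stain viability signal not falling by more than 50%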;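 also: 0% = DMSO wells and 100% = triacsin C control wells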
Hsp70 activator: transcriptional activators of Hsp70; actives 0.04% (n = 200,000); activation, % at 10 µM; HeLa Hsp70 promoter luciferase reporter, luminescence; scaled: vehicle 0, proteasome-inhibitor control 100%; AID 1203;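 active = activation above the mean across all tested compounds plus 3 SD, cutoff set per campaign, cut at about 5.5% in these data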;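 also: 100% = MG132 at 30 µM as the positive control and 0% = DMSO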
FXN GAA850 act: increases GAA850 frataxin promoter reporter activity; HEK293 lucGAA850 FXN promoter luciferase reporter, 24 h; percent of 10 µM SAHA response; activation, % at 6 µM; actives 0.56% (n = 360,000); AID 540364;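 active = activation above the average of all compounds screened plus 3 SD, cutoff fixed separately per campaign, cut at about 7.5% in these data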;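 also: 0% = DMSO wells and 100% = 10 µM SAHA wells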
Rad51 HR inh: blocks human Rad51 in homologous recombination; Q06609; hRad51 DNA strand exchange, fluorescence dequenching; inhibition, % at 10 µM; actives 0.085% (n = 200,000);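 active = inhibition above 40% at the single screening dose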;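 also: 0% = DMSO control wells and 100% = blanks with heterologous ssDNA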
Target sequence (Q06609 whole entry, looked up): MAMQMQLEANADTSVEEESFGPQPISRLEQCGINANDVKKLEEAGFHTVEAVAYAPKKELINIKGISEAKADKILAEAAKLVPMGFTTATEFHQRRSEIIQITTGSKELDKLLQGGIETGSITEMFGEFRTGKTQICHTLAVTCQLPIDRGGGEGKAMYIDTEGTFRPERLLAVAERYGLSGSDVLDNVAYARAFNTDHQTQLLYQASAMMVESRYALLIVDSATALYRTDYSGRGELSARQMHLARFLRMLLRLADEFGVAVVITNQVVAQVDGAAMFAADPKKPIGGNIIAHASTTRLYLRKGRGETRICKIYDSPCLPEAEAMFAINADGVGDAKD
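material = hRad51 filaments on single-stranded DNA | timing = filaments 15 min 37 °C, then compound 30 min | signal = FRET fluorescence dequenching, excitation 485 nm, emission 520 nm | benchmarks = control wells and blank wells on each plate | evaluation = percent inhibition relative to plate controls and blanks | compound = 10 µM final, single point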
* hit, by the source's call; i = inactive; · = not tested or not shown; + = active, no number.

SMILES	ABHD5-PLIN5 inh	HIF activator	TAG inh	Hsp70 activator	FXN GAA850 act	Rad51 HR inh
CCOc1ccc2ncc(S(=O)(=O)c3ccccc3)c(N3CCN(c4ccccc4)CC3)c2c1	-2	0	15	·	2	·
CCOc1ccc(NC(=O)CN(C)C(=O)c2cc3c(s2)CCC3)cc1OCC	-7	·	8	·	0	·
COc1ccc(CC(C(=O)Nc2ccc(OC)cc2)c2nn[nH]n2)cc1 (stereo unspecified)	-4	-1	12	·	1	·
O=C(/C=C/c1ccc([N+](=O)[O-])cc1)/C=C/c1ccco1	63*	1	·	·	6	·
O=C(Nc1cccc(C(F)(F)F)c1)c1cc[n+]([O-])cc1	4	0	·	·	1	·
COc1ccc(NC(=O)c2cc(-c3ccc(C)o3)nc3ccccc23)c(OC)c1	5	1	-11	·	0	·
Cc1ccc(NC(=O)CCNS(=O)(=O)c2ccc3[nH]c(=O)oc3c2)c(Cl)c1	0	0	·	·	-1	·
O=C(NCC(c1ccco1)N1CCc2ccccc2C1)C(=O)Nc1cc(F)ccc1F (stereo unspecified)	-16	0	3	·	-1	·
O=[N+]([O-])c1cccc(-c2cn3nc(-c4ccccc4)c(-c4ccccc4)nc3n2)c1	3	0	-3	·	-1	-5
CC1(c2nnc(-c3ccc(Cl)cc3)o2)CC(c2cccnc2)=NO1 (stereo unspecified)	-1	1	-8	·	2	5
CCN(CC)c1ccc(/C=N/Nc2nc3ccccc3[nH]2)c(O)c1	-11	83*	·	0	-11	-4
Cc1ccc(C(CCN(Cc2ccccc2)C(=O)c2ccco2)c2ccco2)cc1 (stereo unspecified)	29*	0	-6	0	1	-1
COC(=O)CN1C(=O)S/C(=C/c2ccc(N3CCCCC3)o2)C1=O	27*	0	-202	0	5	i
CCCc1sc(N/N=C/c2ccccn2)nc1-c1ccc(Br)cc1	3	25*	·	0	1	-1
Cc1ccc(-c2nn(CCC(=O)O)cc2/C=C\C(=O)c2ccc(Br)cc2)cc1	8	-1	1	0	-2	11
Cc1cccc(/C=N/NC(=O)c2c(-c3ccccc3)noc2C)c1O	-16	16*	14	·	-4	·
Oc1c(C=Nc2cccnc2)sc2ccccc12	0	1	6	-1	0	-14
Cn1c(SCC(=O)c2ccccc2)nnc1-c1ccco1	2	13*	8	0	6	8
CC1(C(=O)NS(=O)(=O)c2ccc(Cl)cc2)CCN1C(=O)CCc1cccs1 (stereo unspecified)	2	·	3	·	-1	·
Cc1ccsc1CN(C)C(=O)CN1C(=O)NC(c2ccccc2)(c2ccccc2)C1=O	-5	·	17	·	-1	·
COc1ccccc1NC(c1cccnc1)c1ccc2cccnc2c1O (stereo unspecified)	5	12*	·	0	3	-7
COc1ccc2c(c1)C(c1cccs1)=NNC(c1ccncc1)=N2	2	0	5	0	9.4*	·
CNC(=O)C1CC(=O)N(c2ccc(OCC(=O)N3CCCC3)cc2)C1 (stereo unspecified)	0	29*	·	·	-1	·
CC(C)(C)c1cc[n+](C2=C([O-])c3ccccc3C(=O)/C2=N\S(=O)(=O)c2cccs2)cc1	-2	-4	64*	·	-9	·
CC1SC(=NC(=O)c2ccncc2)NC1=O (stereo unspecified)	-11	932*	4	0	-1	3
SMILES	ABHD5-PLIN5 inh	HIF activator	TAG inh	Hsp70 activator	FXN GAA850 act	Rad51 HR inh
CCN(CC)CCC(=O)Nc1cccc2c1C(=O)c1ccccc1C2=O	1	26*	93*	·	2	34
N#Cc1c(NC(=O)c2cnn3cccnc23)sc2c1CCCC2	3	4	10	0	2	5
O=C(NC1CCCCC1)[C@H](CSCc1ccccc1)N1Cc2ccccc2C1=O	-6	·	-8	0	-3	-3
O=C1C=CC(=O)N1c1ccccn1	-1	·	0	·	0	·
O=C(N/N=C/c1c(O)ccc2ccccc12)c1cccnc1	10	83*	·	·	-6	·
COC(=O)/C(C#N)=C/c1c(N2CCN(Cc3ccc4c(c3)OCO4)CC2)nc2c(C)cccn2c1=O	-7	410*	-2	·	0	10
COc1cccc(/C=N/NC(=O)c2ccc([N+](=O)[O-])cc2Cl)c1O	8	11*	50	0	-5	-31
CC(=O)c1cccc(CN2CCCC(C(=O)Nc3ccc(-c4ccco4)cc3)C2)c1 (stereo unspecified)	30*	-1	4	·	0	·
COc1cccc2cc(C(=O)NCc3ccco3)c(=O)oc12	0	1	·	0	4	32
CN(C)CCn1c(=O)n(-c2ccc(F)cc2)c(=O)c2c3c(sc21)CCCCC3	-6	1	0	·	3	-7
O=C(c1ccccc1)N1CCN(CC(O)COc2ccc(Br)cc2)CC1 (stereo unspecified)	-1	0	-2	·	0	·
CC(C)(C)NC(=O)C(c1ccccc1)n1c(=O)c(-c2ccccc2)nc2ccccc21 (stereo unspecified)	-5	·	·	·	·	·
CS(=O)(=O)c1nc(-c2ccc(Br)cc2)cc(-c2ccccc2)c1C#N	0	-6	79*	0	-2	1
CCCCCN1C=CC(=C2C(=O)c3ccccc3C2=O)C=C1	0	-8	-16	-1	-12	·
CCN(CC)c1ccc(/C=N/NC(=O)c2ccco2)c(O)c1	-2	78*	36	·	-6	-12
COc1ccc(C(=O)NC2=Nc3ccccc3N=C(C)C2c2ccccc2)cc1 (stereo unspecified)	-4	25*	-8	·	5	·
CCC1(CC)NC(=O)N(CC(=O)N2N=C(c3ccc(Cl)cc3)CC2c2ccco2)C1=O (stereo unspecified)	22*	-1	4	0	3	·
Cc1ccc(NS(=O)(=O)c2cc([N+](=O)[O-])ccc2N/N=C/c2sc(N3CCOCC3)nc2-c2ccccc2)c(C)c1	-4	0	56	·	2	-56
NC(=O)c1cccc(-c2ccnc3c2CC(C(=O)NCc2ccco2)O3)c1 (stereo unspecified)	0	·	39	·	-5	·
O=C(NCc1ccccc1Cl)c1cccc(NC(=O)c2ccccc2)c1	-3	1	·	0	1	-4
COc1ccc(NC(=O)c2ccc(NC(=O)c3cccs3)cc2)cc1	-6	-3	8	·	1	·
COc1ccc(C(NC(=O)C(C)C)c2ccc3cccnc3c2O)cc1 (stereo unspecified)	2	121*	92	·	-13	5
O=C(NCc1ccco1)C1(c2ccc(Br)cc2)CCCC1	4	0	·	0	1	-4
Cc1ccc2[nH]c(C(=O)N/N=C/c3ccccc3O)c(C)c2c1	-6	169*	·	·	-7	·
Oc1cc(-c2ccc(N3CCCCC3)nc2)cc2cccnc12	2	·	104*	·	1	·

From PubChem BioAssay
